Experimental data as given in ChEMBL document CHEMBL3414570, “Small molecule binding sites on the Ras:SOS complex can be exploited for inhibition of Ras activation” (J Med Chem, 2015).
Active and inactive are the calls of the source. No cut-off for these calls is given here.

Columns and labels:
[1] = Binding affinity to 6His-TEV-SH-HRas(1 to 166) (unknown origin)/6His-TEV-SH-SOS (unknown origin) complex by nuclear magnetic resonance analysis; set-up: species or system Homo sapiens
[2] = molecular target: GTPase KRas (Homo sapiens) (UniProt P01116); assay: Inhibition of biotinylated KRas-GDP (unknown origin) at 200 uM incubated for 2.5 hrs followed by SOS addition measured after 4 hrs by HTRF method
Procedure, shortened: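 Biotin-KRas-GDP preincubated with compound (200 μM final during preincubation) 2.5 h ambient; streptavidin-europium then SOS added, 4 h equilibration. GST-Raf/anti-GST-XL665 premix plus GTPγS added to start exchange; final 3 nM KRas, 1 µM SOS, 1 μM GTPγS, 10 nM GST-Raf. HTRF read at 60 min (665/615 nm); inhibition relative to DMSO (0%) and no-KRas (100%) controls.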

[3] = system: GTPase KRas (Homo sapiens), P01116 [G12V]; assay: Time dependent inhibition of KRas G12V mutant (unknown origin) assessed as SOS-mediated MANT-dGDP displacement at 200 uM by microplate reader analysis
Procedure, shortened: (§1)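 KRas (WT, G12V or G12C) preequilibrated 4 h with SOS and MANT-dGDP in HEPES/NaCl/MgCl2/Tween-20 buffer; added to compound (200 μM final). Fluorescence read kinetically (ex 350/em 450 nm) to 85 min; each well referenced to time zero and to DMSO controls.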

[4] = system: GTPase KRas (Homo sapiens), P01116 [G12C]; assay: Time dependent inhibition of KRas G12C mutant (unknown origin) assessed as SOS-mediated MANT-dGDP displacement at 200 uM by microplate reader analysis; procedure, shortened: as §1
[5] = molecular target: GTPase KRas (Homo sapiens) (UniProt P01116); assay: Time dependent inhibition of wild-type KRas (unknown origin) assessed as SOS-mediated MANT-dGDP displacement at 200 uM by microplate reader analysis; procedure, shortened: as §1
[6] = species on record: Homo sapiens; assay: Inhibition of Kras:GDP:SOS complex (unknown origin) at 200 uM after 2.5 hrs by HTRF method
Procedure, shortened: (§2)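 Biotin-KRas-GDP plus SOS preincubated with compound (200 μM final during preincubation) 2.5 h ambient; streptavidin-europium in DTT-containing buffer added, 4 h. GST-Raf/anti-GST-XL665 plus GTPγS then added; final 3 nM KRas, 1 µM SOS, 1 μM GTPγS. HTRF read at 60 min; inhibition relative to DMSO (0%) and no-KRas (100%) controls.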

[7] = species on record: Homo sapiens; assay: Inhibition of SOS (unknown origin) at 200 uM incubated for 2.5 hrs followed by KRas-GDP addition measured after 4 hrs by HTRF method
Procedure, shortened: as §2, with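 “SOS” for “Biotin-KRas-GDP plus SOS”, “then biotin-KRas-GDP” for “in DTT-containing buffer”, “started exchange;” for “then added;”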

GTPase KRas (Homo sapiens), sequence (P01116 whole entry, looked up): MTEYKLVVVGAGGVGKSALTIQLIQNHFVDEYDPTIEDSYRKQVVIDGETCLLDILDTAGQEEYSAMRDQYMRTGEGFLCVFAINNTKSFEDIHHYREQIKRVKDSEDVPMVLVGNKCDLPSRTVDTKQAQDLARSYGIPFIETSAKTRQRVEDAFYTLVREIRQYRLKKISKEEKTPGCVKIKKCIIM
GTPase KRas (Homo sapiens), P01116 [G12C], sequence (P01116 whole entry G12C): as the sequence (P01116 whole entry, looked up) above, with G12C counted along it
GTPase KRas (Homo sapiens), P01116 [G12V], sequence (P01116 whole entry G12V): as the sequence (P01116 whole entry, looked up) above, with G12V counted along it

Kd [1] [mM] | inhibition [6] | inhibition [7] | Structure (SMILES) | further results
1.6 |  |  | CSc1nc(-c2c(C)cccc2C)nc(N2CCNCC2)n1 | 
1.7 |  |  | OC1(c2ccc(Br)cc2)CCNCC1 | 
 | inactive | inactive | CCN1C(=O)C=C(c2cccc(C(N)=O)c2)C1=O | inhibition [2]: inactive; inhibition [3]: Active; inhibition [4]: Active; inhibition [5]: Active
 | 40% | inactive | CCN1C(=O)C=C(c2cc(Cl)cc(C(N)=O)c2)C1=O | 
1.3 |  |  | Brc1ccc(CN2CCCC2)cc1 | 
 | inactive | inactive | CCN1C(=O)C=C(c2cccc(CN)c2)C1=O | inhibition [2]: inactive
 | inactive | inactive | CCN1C(=O)C=C(c2cc(C#N)cc(C(=O)O)c2)C1=O | inhibition [2]: inactive
6 |  |  | Nc1ccc(S(=O)(=O)NC(=O)C2CC2)cc1 | 
6 |  |  | COc1ccc(S(=O)(=O)Nc2nccs2)cc1 | 
 | 40% | inactive | O=C1C=CC(=O)N1C1CCS(=O)(=O)C1 (stereo not drawn) | 
6 |  |  | Brc1ccc2cc[nH]c2c1 | 
3 |  |  | Nc1ccc(S(=O)(=O)N2CCCCC2=O)cc1 | 
